Screening results (PubChem)
Rows were chosen to be rich in hits. Some 11% of all compounds tested hit in one or more screens of this group.
mHtt clearance – mutant huntingtin protein clearance. hit rate 0.42% among 47,000. HeLa Exon1htt(103Q)mCFP, aggregate imaging; zero = plate's median compound well. inhibition, % at 1.5 µM;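 active = inhibition of aggregate fluorescence above about 70%, also judged a hit by eye on the cell image, limit read from the data, passing the limit was not always enough; inconclusive = no rule stated for this call; inactive = not judged a hit on image review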;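 also: cells exposed to compound for three days before fixation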
SF-1 act – activators of human nuclear receptor SF-1; Q13285; CHO-K1 Gal4-SF-1 LBD luciferase reporter; % increase over DMSO SF-1-specific signal; activation, % at 10 µM; hit rate 1.9% among 65,000; AID 522;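 active = activation above the mean activation of all tested compounds plus 3 SD, cut at about 50% in these data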
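Material: Gal4–SF-1 LBD one-hybrid luciferase reporter in CHO-K1 cells | Amount: 4,000 cells per well | Compound dosing: 10 µM single point, 1% DMSO | Schedule: 20 h compound treatment, 37 °C | Measured by: SteadyLite luciferase luminescence | Evaluation: Percent activation versus DMSO | Control set: DMSO-treated SF-1-transfected cells as negative, DMSO-treated mock-transfected cells lacking SF-1 as background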
M1 agonist – activates the M1 muscarinic receptor | CHO-M1 cells, Fluo-4 calcium fluorescence, agonist mode; hits give high values | B-score at 10 µM | hit rate 3% among 64,000 | AID 626;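 active = fluorescence rise, raw or as B-score row- and column-corrected plate score, outside the 99.7% band of its plate's samples, either direction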
D1 mod – allosterically modulates the human D1 dopamine receptor; B-score at 10 µM; AID 641; HEK293 D1, CRE-luciferase, dopamine EC30 potentiation; actives deviate in either direction; hit rate 5.9% among 58,000;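 active = luminescence count or its row- and column-corrected plate score outside the 99.7% band of the plate's sample wells, on either side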
Target sequence (P21728 whole entry, looked up): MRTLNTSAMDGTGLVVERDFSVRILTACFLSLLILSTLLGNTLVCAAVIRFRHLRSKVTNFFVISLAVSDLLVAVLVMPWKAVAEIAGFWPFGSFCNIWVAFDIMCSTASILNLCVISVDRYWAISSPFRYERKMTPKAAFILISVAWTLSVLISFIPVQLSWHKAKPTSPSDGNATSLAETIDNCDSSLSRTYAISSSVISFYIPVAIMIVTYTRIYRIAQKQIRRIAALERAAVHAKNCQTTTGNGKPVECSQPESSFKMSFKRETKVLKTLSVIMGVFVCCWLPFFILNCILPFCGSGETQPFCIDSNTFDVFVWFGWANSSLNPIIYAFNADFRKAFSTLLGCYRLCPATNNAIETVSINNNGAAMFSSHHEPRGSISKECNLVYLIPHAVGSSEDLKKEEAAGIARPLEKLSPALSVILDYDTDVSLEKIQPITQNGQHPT
M1 antag – blocks the rat M1 muscarinic receptor response to acetylcholine. hit rate 3.4% among 64,000. B-score at 10 µM. AID 628. CHO-M1 cells, Fluo-4 calcium, ACh EC80 antagonist mode; hits give low values. P08482;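 active = calcium fluorescence response, raw or row-and-column corrected B-score, differing from the plate sample mean either way at a set confidence level, mostly lower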
RORa activator – RORA (human) activation; P35398; CHO-K1 Gal4-RORA LBD luciferase reporter, luminescence; percent increase over mock-subtracted basal signal; activation, % at 10 µM; hit rate 1.5% among 65,000; AID 560;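 active = activation above the mean of all tested compounds plus 3 SD, cut at about 49% in these data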;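 also: 0% = DMSO-treated RORA cells and 100% = added signal equal to DMSO minus mock-transfected cells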
M1 ag confirm – confirmation of rat M1 muscarinic receptor agonists; shares compounds with M1 agonist; CHO-M1 cells, Fluo-4 calcium fluorescence, agonist mode; actives lie on both sides; fluorescence change (max-min) at 10 µM; hit rate 19% among 1,700;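 active = fluorescence change differs from the solvent-only DMSO control mean at a set confidence level in both duplicate runs; inconclusive = differs from solvent-only control mean in just one of two runs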;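 also: an EC20 dose of acetylcholine follows compound addition during the same imaging run; raw fluorescence intensity difference in instrument units with no normalization to controls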
M4 agonist ctr – counter-screen for M1 agonists: activity at rat M4 receptor. shares compounds with M1 agonist. CHO M4/Gqi5 cells, Fluo-4 calcium fluorescence, agonist mode; actives lie on both sides. fluorescence change (max-min) at 10 µM. hit rate 9% among 1,700. AID 1741;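 active = fluorescence change differing from the plate's solvent-only control wells at 99.7% confidence in both duplicates, whether higher or lower; inconclusive = differs from solvent controls in only one of two duplicates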
The depositor's hits bear a star; ? = inconclusive; . = no result given.

SMILES	mHtt clearance	SF-1 act	M1 agonist	D1 mod	M1 antag	RORa activator	M1 ag confirm	M4 agonist ctr
COc1ccc(C2C(C(=O)Nc3ccccc3)=C(C)Nc3nc(CCCO)nn32)cc1 (configuration not stated)	.	-1	0.15	-0.7	-0.035	3	.	.
Cc1ccc(C)c(OCC(O)CN2C(C)CCCC2C)c1 (configuration not stated)	-29	-1	2.5*	-1.7	-1.5*	1	-29*	-55
O=C(Nc1nnc(-c2ccc3c(c2)CCCC3)o1)C1COc2ccccc2O1 (configuration not stated)	.	11	0.16	-0.45	0.53	9	.	.
CCOc1ccc(NC(=O)CC2CC(C)(C)OC2=O)cc1 (configuration not stated)	.	3	12*	0.016	0.23	-3	-23	?
Cc1nn(C)c(C)c1CN(C)C(=O)c1cnn2c1NC(c1ccccc1)CC2C(F)(F)F (configuration not stated)	.	-11	-3.3*	-0.26	-0.62	-18	-26*	?
Cc1cc(C(=O)Nc2nc3c(s2)CCCC3)cs1	.	3	0.014	-5*	-0.45	-22	.	.
Cc1cc2c(c(=O)o1)C1(C(=O)N(CC(=O)O)c3ccccc31)C(C#N)=C(N)O2 (configuration not stated)	11	-13	18*	-0.51	-0.11	-6	60*	54
COc1ccc(C2C=C(c3ccccc3)Nc3nc(CCCO)nn32)cc1 (configuration not stated)	.	-15	9.3*	-0.3	0.059	0	72*	37
CCOc1cc(S(=O)(=O)NC2CCCC2)ccc1Cl	-44	9	8.9*	0.67	-0.33	-15	4.7	-13
C=CCOc1nc2c(c(=O)n(Cc3ccc(Cl)cc3)c(=O)n2C)n1C	.	-4	0.15	.	-0.088	18	.	.
CCCn1nnnc1NC(=O)CSc1ccc(Cl)cc1	28	-11	-0.69	-0.3	-1.1	-17	.	.
COc1ccc(-c2nc(C)ncc2-c2csc(C)n2)c(O)c1	20	.	.	.	.	.	.	.
CCCS(=O)(=O)N1CCN(C(=O)c2cccc(OC)c2)CC1	-137	1	0.24	0.21	0.013	-4	.	.
CC1CCN(C2CC(=O)N(c3ccc(Br)cc3Br)C2=O)CC1 (configuration not stated)	.	-14	1.7	1.1	1.3	-14	.	.
Cc1nn2c(-c3cccc(NC(=O)c4ccco4)c3)nnc2c2ccccc12	-30	10	5.8*	-3.3	-1	1	-16	?
O=C(CN1CCOCCOCCOCCOCC1)Nc1ccccc1	31	.	.	.	.	.	.	.
Cc1cc(C(F)F)n2nc(C(=O)Nc3sc4c(c3C#N)CCC(C)C4)nc2n1 (configuration not stated)	-63	.	.	.	.	.	.	.
Cc1cc(-c2ccco2)c(C#N)c2nc3ccccc3n12	.	10	11*	1.4	0.35	32	?	15
Cc1ccc2nc(SCC(=O)Nc3c(C)n(C)n(-c4ccccc4)c3=O)[nH]c2c1	24	-10	2.9*	1.4	-0.041	18	-7.1	-32
CC1(C)CC(=O)c2cnc(NC(=O)Cc3ccc(Cl)cc3)nc2C1	-34	-14	0.56	0.5	-0.22	26	.	.
c1cc2c(cc1-c1cnc3n1CCC3)OCCO2	.	-3	2.6*	-2.8	-2.5	-3	?	-61
COc1cccc2cc(-c3nnc(SCC(=O)Nc4nc(C)cs4)n3C)oc12	13	-5	3.9*	-0.31	0.39	26	?	-60
CCc1ccccc1NS(=O)(=O)c1ccc(SC)cc1	-42	-7	3.3*	0.027	-1.3	-10	-22	-36
CCCCS(=O)(=O)Nc1ccc(Cc2ccncc2)cc1	18	14	3.2*	-0.041	0.047	-18	?	-39
OC1CCN(c2c3c(nc4cc(-c5ccc(F)cc5)nn24)CCC3)CC1	-15	.	.	.	.	.	.	.
SMILES	mHtt clearance	SF-1 act	M1 agonist	D1 mod	M1 antag	RORa activator	M1 ag confirm	M4 agonist ctr
CCOc1cccc(C(=O)Nc2nc(-c3ccc(S(=O)(=O)N4CCOCC4)cc3)cs2)c1	11	5	3.7*	-1.7	-0.47	-1	-26	-24
CCC(=O)N1CCN(c2ccccc2NC(=O)COc2ccccc2Cl)CC1	31	1	4.3*	0.5	-0.49	-11	?	-75
CCOC(=O)C(NC(C)=O)(Nc1ccc(S(=O)(=O)Nc2cc(C)nc(C)n2)cc1)C(F)(F)F (configuration not stated)	34	-14	0.45	-0.18	0.43	2	.	.
Nc1c(C(=O)NCc2ccc3c(c2)OCO3)c2nc3ccccc3nc2n1CCCN1CCOCC1	.	0	-2.6*	-1.4	0.036	27	-8.6	-48
COc1ccccc1C(=O)Nc1ccc(N2CCN(S(C)(=O)=O)CC2)cc1	.	34	-0.027	-0.22	0.95	41	.	.
COc1cccc(CNC(=O)C2CCN(c3cnccn3)CC2)c1	.	5	-1.4	0.067	-0.35	17	.	.
CC1(C)Cc2c(c(-c3ccco3)[nH]c(=O)c2C#N)CS1	.	-6	24*	.	0.031	-13	4.6	-35
Cc1cc(NC(=O)C(C)(C)C)no1	.	-4	-0.64	0.0084	1.6	-10	.	.
COc1ccc2c(C=Nc3c(C)n(C)n(-c4ccccc4)c3=O)c(O)n(Cc3ccco3)c(=O)c2c1	.	-7	9.5*	0.83	-2.2*	-11	11	-8.7
Cc1ccc2nc(-c3cccc(NC(=O)c4ccco4)c3)[nH]c2c1	.	48	7*	-1.7	-0.0048	46	-28	-38
COc1ccc2[nH]c3c(N4CC(C)OC(C)C4)ncnc3c2c1 (configuration not stated)	-25	.	.	.	.	.	.	.
COc1cccc(N2CCN(c3ncnc4c3[nH]c3ccccc34)CC2C)c1 (configuration not stated)	.	-85	11*	.	-3.4*	-95	?	-52
O=C(c1n[nH]c(=O)c2ccccc12)N1CCN(C2c3ccccc3-c3ccccc32)CC1	.	-4	2.7	-0.12	-0.12	1	.	.
Cc1cc2cc(CNC(=O)c3ccc4c(c3)OCO4)ccc2n1C	.	-7	0.054	.	0.46	-18	.	.
CC(C)n1c(N2CCN(CC(=O)Nc3ccc4c(c3)OCCO4)CC2)nc2ccccc21	.	2	4*	0.072	-1.2	5	-22*	?
Cc1cc(C)nc(N2CCCC(C(=O)NCCC3=CCCCC3)C2)n1 (configuration not stated)	2	-1	0.22	0.57	0.45	-2	.	.
c1ccc(CN2CCN(c3ncnc4c3[nH]c3ccccc34)CC2)cc1	.	-50	3.9*	-4.9*	-2.7*	-67	-1.9	?
CC(C)COC(=O)NCCOC(=O)Nc1cccc(Cl)c1	-31	-16	7.5*	-0.96	-2.2*	-15	-0.81	-85*
Cc1ccc2c(c1)[nH]c1c(N3CCN(Cc4ccccc4)CC3)ncnc12	4	-50	3.9*	-3.9	-3.1*	-23	-13	?
C/C(Cl)=C/Cn1c(NCCN(C)C)nc2c1c(=O)n(C)c(=O)n2C	.	3	0.85	1.3	0.42	-9	.	.
